This is an account of results in ChEMBL document CHEMBL3124803, “Integrating docking scores, interaction profiles and molecular descriptors to improve the accuracy of molecular docking: toward the discovery of novel Akt1 inhibitors” (Eur J Med Chem, 2014).

One may read the IC50 as the concentration that gives 50% inhibition.

The test system of one assay is HCT-116. Put plainly: Cytotoxicity against human HCT116 cells assessed as growth inhibition after 72 hrs by MTT assay. Type of assay: functional, cell-based. The conditions noted are these: HCT-116, 72 h. The method, boiled down: (§1)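 Cells exposed to compound for 72 h, then MTT added. Formazan crystals dissolved in DMSO and absorbance read at 570 nm. Run in triplicate in three independent experiments. IC₅₀ (50% cell growth inhibition) derived by dose-effect analysis.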
Background: Formazan colour is commonly taken as a measure of viable cells.

Assay [1] has as its target RAC-alpha serine/threonine-protein kinase (Homo sapiens, UniProt P31749). In words: Inhibition of AKT1 (unknown origin) using ATP/eNOS as substrate incubated for 5 mins prior to substrate addition measured after 30 mins by fluorescence polarization assay.
For the next assay, the system named is OVCAR-8. Put plainly: Cytotoxicity against human OVCAR8 cells assessed as growth inhibition after 72 hrs by MTT assay. It counts as functional, cell-based. The conditions noted are these: OVCAR-8, 72 h. The method, boiled down: as §1

Sequence of RAC-alpha serine/threonine-protein kinase (P31749 whole entry): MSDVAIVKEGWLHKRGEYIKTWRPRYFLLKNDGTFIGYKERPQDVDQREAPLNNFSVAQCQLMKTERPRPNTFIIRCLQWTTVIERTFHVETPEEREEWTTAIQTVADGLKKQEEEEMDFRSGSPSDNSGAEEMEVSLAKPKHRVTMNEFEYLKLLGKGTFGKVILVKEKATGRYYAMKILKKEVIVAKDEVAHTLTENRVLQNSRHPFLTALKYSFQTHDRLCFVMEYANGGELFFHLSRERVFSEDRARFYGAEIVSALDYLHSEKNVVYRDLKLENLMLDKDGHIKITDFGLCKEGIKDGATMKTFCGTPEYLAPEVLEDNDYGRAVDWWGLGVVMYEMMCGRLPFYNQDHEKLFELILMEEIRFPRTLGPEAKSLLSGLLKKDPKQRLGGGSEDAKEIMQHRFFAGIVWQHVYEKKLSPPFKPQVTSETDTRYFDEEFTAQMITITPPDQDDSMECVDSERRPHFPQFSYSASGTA

As to `CNc1cc(N2CCC(CN)(c3ccc(Cl)c(Cl)c3)CC2)ncn1`, the IC50 worked out at 16.7 µM in the assay with HCT-116 and 1.83 µM in assay [1].

For `NCC1(c2ccc(Cl)c(Cl)c2)CCN(c2cc(N)ncn2)CC1`, the IC50 in the assay with HCT-116 is 19.8 µM; in assay [1] it was 4.32 µM.

Regarding `Nc1ncnc(N2CCN(C(=O)[C@@H](N)Cc3ccccc3)CC2)c1Cl`, the IC50 with HCT-116 amounted to 28.7 µM; in assay [1] it was 1.83 µM.

`Nc1ncnc(N2CCN(C(=O)C(N)Cc3ccc(Cl)cc3)CC2)c1Cl` (racemic): the IC50 in the assay with HCT-116 turned out to be 4.36 µM; in the assay on OVCAR-8, 26.1 µM; in assay [1] it was 0.017 µM.

As for `Nc1ncnc(N2CCN(C(=O)C(N)Cc3ccc(Cl)cc3)CC2)c1Br` (racemic), the IC50 with HCT-116 is 5.15 µM; in the assay on OVCAR-8, 22.7 µM; in assay [1], 0.0077 µM.

On to `Nc1ncnc(N2CCN(C(=O)C(N)Cc3ccccc3)CC2)c1Br` (racemic), for which the IC50 in the assay with HCT-116 is 6.19 µM; in assay [1], 0.432 µM.
